Results: PMC11651071 (International Journal of Nanomedicine, 2024)

Key:
Hela cells [1] = experiment: Cell viability assay; format: cell-based; settings: 24 h
How it was run: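 MTT assay: HeLa cells at 4.5×10^3 cells/well were allowed to adhere for 24 h, then exposed to gradient concentrations for 24, 48 or 72 h, with 0.1% DMSO as negative control. MTT was added for 3.5 h at 37°C, and formazan was dissolved in DMSO and read at 490 nm. Inhibition rate = [1 − (ODsample − ODblank)/(ODcontrol − ODblank)] × 100%. Mean ± SD, ≥3 independent experiments.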

Hela cells [2] = experiment: Wound healing assay; format: cell-based; settings: 24 h, serum-free DMEM
How it was run: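 Scratch assay: a confluent HeLa monolayer (9×10^5 cells/well, 6-well plates) was scraped with a 200 µL pipette tip and washed twice with PBS. Treatments were added in serum-free DMEM and plates kept at 37°C, 5% CO2. Wound closure was imaged by microscope at 0 and 24 h.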

Hela cells [3] = experiment: Cell apoptosis detection; format: cell-based; settings: 24 h
Hela cells [4] = experiment: Cell cycle assay; format: cell-based; settings: 24 h
How it was run: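 HeLa cells (DMEM, 10% FBS) were seeded at 5.5×10^5 cells/well in 6-well plates and treated in DMEM for 24 h. Collected cells were fixed by dropwise 70% ethanol and held at −20°C for 24 h. They were washed twice in chilled PBS, stained with PI buffer for 30 min at room temperature in the dark, and analysed by flow cytometry. Mean ± SD, ≥3 independent experiments.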

[5] = tested on: Hela cells xenograft tumor; experiment: In vivo anti-tumor effect, subcutaneous xenograft model using Hela cells; parameters: species or system nude mice; settings: for Body weight of nude mice during treatment: CU, CA7, CA7-LP 50 mg/kg, DDP-INJ 3.5 mg/kg, i.p. every 2 days for 14 days; for Tumor cell infiltration in kidneys and livers (H&E): after treatment
How it was run: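 Female BALB/c immunodeficient mice (4 w, 15–16 g) received 3.5×10^7 HeLa cells in 100 µL PBS s.c. near the right scapula. At ~100 mm³, mice were randomised into five groups (n = 5): saline, test articles at 50 mg/kg, or cisplatin injection at 3.5 mg/kg. Dosing was i.p. every 2 days for 14 days. Tumour volume (V = 1/2·ab²) and body weight were tracked; tumours were then weighed and organs formalin-fixed for H&E, with tumour Ki67 immunohistochemistry.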

[6] = 50 mg/kg intraperitoneally every 2 days for 14 days

SMILES	Maximum inhibition rate (Hela cells [1])	Migration rate (Hela cells [2])	Total apoptosis rate (Hela cells [3]; 2.5 μM)	Total apoptosis rate (Hela cells [3]; 5 μM)	Total apoptosis rate (Hela cells [3]; 10 μM)	Proportion of the G2/M phase (Hela cells [4]; 2.5 μM)	Proportion of the G2/M phase (Hela cells [4]; 5 μM)	Proportion of the G2/M phase (Hela cells [4]; 10 μM)	Tumor inhibition rate [5, 6]	Tumor weight [5, 6]	Body weight of nude mice during treatment [5]	Tumor cell infiltration in kidneys and livers (H&E) [5]	Change of cell cycle distribution (Hela cells [4])	Mortality of nude mice ([5]; DDP-INJ 3.5 mg/kg i.p., as the number of administrations increased)
COc1cc(/C=C/C(=O)CC(=O)/C=C/c2ccc(O)c(OC)c2)ccc1O [CU, Curcumin]	5.77 ± 2.40%	42.12 ± 3.06%	7.29 ± 1.64%	11.64 ± 3.19%	17.60 ± 3.39%	17.84 ± 1.07%	20.46 ± 2.44%	22.78 ± 3.60%	28.58 ± 8.04%	0.49 ± 0.06 g	remained stable	present in small amounts		
N.N.[Cl][Pt][Cl] [DDP-INJ, Cisplatin]			11.57 ± 1.16%	23.73 ± 2.30%	32.17 ± 3.68%						notable decrease in body weight	absent	increase in the S phase and a decrease in G2/M phase	some mice dying
